{"data": "Results of several laboratories", "tested at": "1 µM", "KIT autoinhibited": "Mast/stem cell growth factor receptor Kit, autoinhibited (KIT, Homo sapiens, UniProt P10721)", "KIT A829P": "Mast/stem cell growth factor receptor Kit (KIT, Homo sapiens, UniProt P10721, A829P)", "KIT D816H": "Mast/stem cell growth factor receptor Kit (KIT, Homo sapiens, UniProt P10721, D816H)", "KIT": "Mast/stem cell growth factor receptor Kit (KIT, Homo sapiens, UniProt P10721)", "KIT T670I/V559D": "Mast/stem cell growth factor receptor Kit (KIT, Homo sapiens, UniProt P10721, T670I/V559D)", "KIT V559D/V654A": "Mast/stem cell growth factor receptor Kit (KIT, Homo sapiens, UniProt P10721, V559D/V654A)", "note": "Compare with care: the assays were run in different laboratories."}
{"target": "KIT autoinhibited", "effect on": "binding", "remaining binding": "76%", "SMILES": "CN(C)c1nccc(-c2cnc3ncccn23)n1"}
{"target": "Mast/stem cell growth factor receptor Kit (KIT, Homo sapiens, UniProt P10721, L576P)", "effect on": "binding", "method": "competition with immobilised ligand", "remaining binding": "2.9%", "SMILES": "CCN1CCN(Cc2ccc(C(=O)Nc3ccc(C)c(Oc4ccc5c(c4)CC(=O)N5)c3)cc2C(F)(F)F)CC1"}
{"target": "KIT A829P", "effect on": "binding", "method": "competition with immobilised ligand", "remaining binding": "7.2%", "SMILES": "Cc1cnc(Nc2ccc(C(=O)N3CCC(N4CCCC4)CC3)cc2)nc1-c1cc2ccccc2s1"}
{"target": "KIT D816H", "effect on": "cell-free assay", "method": "competition with immobilised ligand", "remaining binding": "100%", "SMILES": "Nc1cnc(N2CCc3cc(S(=O)(=O)Nc4c(F)cc(Cl)cc4F)cc(N4CCCC4=O)c32)nc1"}
{"target": "KIT", "effect on": "binding", "method": "competition with immobilised ligand", "remaining binding": "0.05%", "SMILES": "O=C(c1ccc(Nc2ncc(Cl)c(-c3ccc(Cl)s3)n2)cc1)N1CCC(N2CCCC2)CC1"}
{"target": "Mast/stem cell growth factor receptor Kit (KIT, Homo sapiens, UniProt P10721, D816V)", "effect on": "binding", "remaining binding": "88%", "SMILES": "CN(CCCC(F)(F)F)c1nccc(-c2cnn3ncccc23)n1"}
{"target": "KIT T670I/V559D", "effect on": "cell-free assay", "method": "competition with immobilised ligand", "remaining binding": "84%", "SMILES": "O=C(Nc1cnc(Oc2ccc(F)cc2)nc1)N1CCc2ncccc2[C@@H]1c1ccc(F)cc1"}
{"target": "KIT autoinhibited", "effect on": "binding", "remaining binding": "87%", "SMILES": "C[C@@H]1CCN(c2nccc(-c3cnn4ncccc34)n2)C1"}
{"target": "KIT autoinhibited", "effect on": "binding", "method": "competition with immobilised ligand", "remaining binding": "86%", "SMILES": "Nc1ncc2c(n1)-c1c([nH]c3ccc(C#CC4CC4)cc13)CCCC2"}
{"target": "KIT A829P", "effect on": "cell-free assay", "method": "competition with immobilised ligand", "remaining binding": "100%", "SMILES": "CC(=O)N1CCC(c2ccc(C(=O)NC(=N)N)cc2C(F)(F)F)CC1"}
{"target": "KIT D816H", "effect on": "binding", "remaining binding": "83%", "SMILES": "CN(c1nccc(-c2cnn3ncccc23)n1)C1CC1"}
{"target": "KIT", "effect on": "cell-free assay", "method": "competition with immobilised ligand", "remaining binding": "89.5%", "SMILES": "Cc1cc(NC(=O)c2cccc(S(F)(F)(F)(F)F)c2)cc(-n2ccn3nc(-c4cccnc4)cc23)c1"}
{"target": "KIT", "effect on": "binding", "method": "competition with immobilised ligand", "remaining binding": "18%", "SMILES": "O=C(c1ccc(Nc2ncc(Cl)c(-c3cc4ccccc4s3)n2)cc1)N1CCC(N2CCCC2)CC1"}
{"target": "KIT V559D/V654A", "effect on": "binding", "method": "competition with immobilised ligand", "remaining binding": "100%", "SMILES": "O=C(Nc1c[nH]nc1C(=O)NC1CCNCC1)c1cc(F)cc(F)c1"}
{"target": "KIT D816H", "effect on": "binding", "method": "competition with immobilised ligand", "remaining binding": "92%", "SMILES": "O=c1nc(-c2ccccn2)sc2ccccc12"}
{"target": "KIT", "effect on": "binding", "remaining binding": "100%", "SMILES": "Cc1cnn2ncc(-c3ccnc(N(C)C)n3)c2c1"}
{"target": "Mast/stem cell growth factor receptor Kit (KIT, Homo sapiens, UniProt P10721, V559D)", "effect on": "binding", "method": "competition with immobilised ligand", "remaining binding": "78%", "SMILES": "C=CC(=O)N1CCC(C(=O)NCC(=O)N2CCN(c3nc(-c4cnc(N)nc4C(F)F)nc(N4CCOCC4)n3)CC2)CC1"}
{"target": "KIT T670I/V559D", "effect on": "binding", "remaining binding": "100%", "SMILES": "CN(C)c1ncc(F)c(-c2cnn3ncccc23)n1"}
{"target": "KIT V559D/V654A", "effect on": "cell-free assay", "method": "competition with immobilised ligand", "remaining binding": "88%", "SMILES": "O=S(=O)(NC1CCC(c2cc(F)ccc2F)(S(=O)(=O)c2ccc(Cl)cc2)CC1)C(F)(F)F (stereo not drawn)"}
{"target": "KIT", "effect on": "binding", "remaining binding": "95%", "SMILES": "N[C@@H]1CCN(c2nccc(-c3cnn4ncccc34)n2)C1"}
{"target": "KIT autoinhibited", "effect on": "binding", "method": "competition with immobilised ligand", "remaining binding": "95%", "SMILES": "COc1cnc(Nc2cccc(S(N)(=O)=O)c2)nc1N1CCN(c2ccccc2)C(=O)C1"}
